Bioassay records as filed in PubChem.
Shown are actives, neighbours in structure and some others; about 3.1% of the full set was active somewhere.
OX1R antag-1: antagonists of human orexin 1 receptor (OX1R); Orexin/Hypocretin receptor type 1 (Homo sapiens), O43613; OX1R-expressing cells, FRET antagonist read-out; inhibition, % at 6.6 µM; 330,000 compounds, 1.8% hits; in the data active = inhibition mostly above about 38%, no sharp cut-off; inactive = mostly below about 40%;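 note: 0% = agonist challenge alone and 100% = reference antagonist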
GalR3 antagonist: GalR3 antagonists in HEK293 cells, primary screen, cell-based, fluorescence readout. Galanin receptor type 3 (Homo sapiens), O60755. HEK293 GalR3-CNG cAMP membrane potential fluorescence; galR3 body fused to GalR1 C-terminus. inhibition, % at 3 µM. 360,000 compounds, 0.44% hits;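 active = inhibition above the screen-wide average plus 3 SD, cut at about 13% in these data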;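 note: forskolin and galanin both at EC90 stimulate the cells; cAMP rise reported by CNG channel membrane potential dye signal; 0% = forskolin plus galanin with DMSO and 100% = forskolin alone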
OX1R antag-2: OX1R (HCRTR1) antagonists, primary screen, fluorescence, CHO/OX1R cells, Fluo-8 calcium, orexin A; Orexin/Hypocretin receptor type 1 (Homo sapiens), O43613; Fluo-8 calcium fluorescence; inhibition, % at 5 µM; 330,000 compounds, 0.43% hits;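 active = inhibition above its plate's threshold, mean inhibition of all tested compounds on the plate plus 3 SD, cut at about 37% in these data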;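 note: 0% = orexin A challenge wells and 100% = SB-334867-A antagonist wells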
GPR7 antagonist: GPR7 receptor antagonists, primary screen, cell-based, fluorescence, single concentration; GPR7-expressing cells, fluorescence antagonist assay; Neuropeptides B/W receptor type 1 (Homo sapiens), P48145; inhibition, % at 4.4 µM; 290,000 compounds, 1.1% hits; in the data active = inhibition above about 16%, passing the limit was not always enough;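 note: cells stimulated with the agonist NPW; 0% = agonist with vehicle and 100% = vehicle without agonist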
Target sequence (P48145 whole entry, looked up): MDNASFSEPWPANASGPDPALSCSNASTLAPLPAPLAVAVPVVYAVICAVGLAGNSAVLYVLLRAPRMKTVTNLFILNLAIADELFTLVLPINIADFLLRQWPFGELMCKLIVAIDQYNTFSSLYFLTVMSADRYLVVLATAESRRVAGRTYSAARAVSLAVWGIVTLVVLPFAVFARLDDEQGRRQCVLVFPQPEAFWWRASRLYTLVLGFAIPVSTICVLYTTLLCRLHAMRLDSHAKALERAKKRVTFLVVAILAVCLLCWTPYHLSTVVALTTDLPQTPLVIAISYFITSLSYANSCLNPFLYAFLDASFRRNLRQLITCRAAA
CHO parental Ca: ATP-evoked calcium signal inhibitors, parental CHO, primary screen, counter-screen for OX1R antagonist project, cell-based, fluorescence, Fluo-8 calcium dye | inhibition, % at 5.6 µM | parental CHO-K1, ATP-induced calcium, Fluo-8 fluorescence | 330,000 compounds, 0.63% hits | AID 463079, 2010;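 active = inhibition above that plate's mean sample inhibition plus 3 SD, cut at about 26% in these data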;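 note: 0% = ATP-challenged DMSO wells and 100% = DMSO wells without ATP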
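Test system: parental CHO cells; detection: calcium-sensitive Fluo-8 fluorescence; evaluation: percent inhibition of calcium signal; also added: ATP as calcium-mobilizing challenge; repeats: one well per compound; control set: ATP-challenged DMSO wells low, unchallenged DMSO wells high; compound: single nominal dose of 5.6 µM per compound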
Numbers without * were called inactive; . = no result given.

SMILES | OX1R antag-1 | GalR3 antagonist | OX1R antag-2 | GPR7 antagonist | CHO parental Ca
CN1N=C(C(=O)NC2CCCc3c2cnn3-c2ccc(F)cc2F)CCC1=O (stereo not given) | 6 | 1 | -10 | -24 | -9
CCN1CCN(Cc2nc3ccc([N+](=O)[O-])cc3c(=O)n2-c2ccc(OC)cc2OC)CC1 | 34* | -8 | 1 | 7 | -15
O=C(CN(c1cccc(C(F)(F)F)c1)S(=O)(=O)c1ccc(Cl)c([N+](=O)[O-])c1)NCc1ccccc1 | 20 | -9 | 22 | 41* | 17
COc1cc(CCN(C(C)=O)C2C(=O)Nc3ccccc3N=C2c2ccc3c(c2)OCO3)cc(OC)c1 (stereo not given) | . | 1 | . | . | .
CC(=O)Nc1ccc(N(CC(=O)NC2CCCCC2)C(=O)Cn2nnc(-c3ccccc3)n2)cc1 | 16 | -1 | -1 | 7 | -1
Cc1cc(C)c(O)c(-c2cc(C(=O)Nc3cccnc3)[nH]n2)c1 | 44* | -6 | 26 | -3 | 3
O=C(NCc1nnc2c(C(F)(F)F)cc(Cl)cn12)c1ccc2c(c1)OCO2 | 19 | 3 | -41 | -7 | -23
CC1CCCN(c2cc(N(C)CCO)c([N+](=O)[O-])c3nonc23)C1 (stereo not given) | 48* | 2 | -8 | -16 | 9
O=C(Nc1nnc(-c2ccc3c(c2)CCCC3)o1)c1ccc(Cl)cc1Cl | 55* | 2 | 5 | -12 | -5
O=[N+]([O-])c1cnc2ccccc2c1 | 71* | 0 | -3 | -6 | -8
COc1ccc(CN2CCNC(=O)C2CC(=O)NC2CCCC2)c(C)c1C (stereo not given) | 3 | -7 | -27 | 6 | -14
CCN(CC(=O)Nc1ccc(NC(C)=O)cc1)C(=O)c1ccc(C(=O)c2ccccc2)cc1 | 3 | -5 | -13 | . | -12
COc1ccc(C2=Nn3c(nnc3-c3ccccc3Cl)SC2)cc1OCC1CC1 | 20 | 1 | 3 | . | -16
C[C@H](O)[C@@H]1C(=O)N2CCc3c([nH]c4c(-c5ccccc5)cccc34)[C@@H]2C[C@@H]1N(C)C(=S)NCCc1ccccc1 | . | -6 | . | . | .
Cc1cc(C)cc(Nc2ccc([N+](=O)[O-])nc2[N+](=O)[O-])c1 | 61* | -4 | -18 | -8 | -11
COc1ccc(/C=C\C(=O)O[C@@H]2C(O)C(O[C@@H]3OC(C)[C@H](O[C@@H]4OCC(O[C@H]5O[C@H](CO)[C@@H](O)C(O)C5O)C(O)C4O)C(O)C3O)[C@H](OC(=O)[C@]34CCC(C)(C)C[C@@H]3C3=CCC5[C@@]6(C)CC(O)C(O[C@@H]7OC(CO)C(O)[C@H](O)[C@H]7O)[C@@](C)(C(=O)O)C6CC[C@@]5(C)[C@]3(CO)CC4)O[C@H]2C)cc1 (stereo not given in full) | 4 | . | 110* | . | 101*
O=C(OCC(=O)N1CCN(C(=O)c2ccco2)CC1)c1cc(F)c(F)cc1Cl | 5 | -2 | 6 | . | -11
CCOC(=O)c1c(NC(=S)Nc2ccccc2)sc(C)c1C | 38* | -4 | -37 | -5 | 2
COc1cccc(OCC(=O)Nc2cc(Cl)ccc2Oc2ccccc2)c1 | 19 | -6 | -16 | -6 | 40*
CCOCCCNC(=O)CCC(=O)NNc1nc2ccccc2c2nc(-c3ccccc3)nn12 | 53* | 4 | 26 | -4 | -16
COc1ccccc1C(=O)NCc1ccc2c(c1)OCO2 | 8 | -1 | 6 | -6 | -7
COc1ccc(OC)c2[nH]c(=O)c(CCNC(=O)C(C)C)cc12 | 6 | -1 | -12 | -15 | 11
CCOC(=O)C1=C(C)NC2=C(C(=O)CCC2)C1c1cc(OC)ccc1OC (stereo not given) | 6 | -1 | -18 | -13 | -14
Cc1cc2occ(CC(=O)N(C)CC(=O)Nc3ccccc3Br)c2cc1C | 68* | -3 | 5 | . | -16
O=C(C1CCN(S(=O)(=O)c2cccc3nsnc23)CC1)N1CCc2ccccc21 | 25 | -4 | -14 | -5 | -17
C/C(=N/OCC(=O)NCCCCCCNC(=O)CO/N=C(/C)c1cccs1)c1cccs1 | 71* | -5 | -14 | 10 | -23
CN(c1ccccc1)S(=O)(=O)c1ccc(NC(=O)c2ccccc2)cc1 | 8 | -4 | -3 | 5 | -7
O=C(Cc1cn(Cc2ccccc2)c2ccccc12)Nc1ccc(Nc2cccnc2)cc1 | . | 3 | . | . | .
O=C(CCN1C(=O)C2C3C=CC(C3)C2C1=O)N1CCN(c2ccccn2)CC1 (stereo not given) | 16 | -3 | 5 | -4 | -11
